Assay results from different studies.

SMILES | tested on | test | system | setting | measurement | value
COc1cnc(OC)n2nc(NS(=O)(=O)c3c(OCC(F)F)cccc3C(F)(F)F)nc12 | L02 | cell growth or viability, CCK-8 |  | 0.78 µM, 72 h | inhibition | 0%
COc1ncc(-c2cn([C@@H]3O[C@](F)(CO)[C@@H](O)[C@H]3O)cn2)c(OC)n1 | Severe acute respiratory syndrome coronavirus 2 | viral replication, inhibitor | A549-ACE2 | 24 h | IC50 | > 100 µM
O=[N+]([O-])NC(=S)NN=Cc1ccc(Br)cc1 | Leishmania tropica | parasite growth, MTT |  | 72 h, promastigote | IC50 | 1240 µM
CC(=O)OCC(=O)[C@@]12OC3(CCCC3)O[C@@H]1C[C@H]1[C@@H]3CCC4=CC(=O)C=C[C@]4(C)[C@@]3(F)[C@@H](O)C[C@@]12C | Severe acute respiratory syndrome coronavirus 2 | viral replication, inhibitor | Caco-2 | replicon | IC50 | 3.37 µM
COc1ncncc1-c1cn([C@@H]2O[C@](F)(CO[P@@](=O)(N[C@@H](C)C(=O)OC(C)C)Oc3ccccc3)[C@@H](OC(=O)C(C)C)[C@H]2OC(=O)C(C)C)cn1 | Severe acute respiratory syndrome coronavirus 2 | viral replication, inhibitor | A549-ACE2 | 24 h | IC50 | 25.5 µM
N.N.[Cl][Pt][Cl] | NALM-6 | cell growth or viability, ATP luminescence |  | 10 µM, 72 h | inhibition | 97%
CCOc1nc2cccc(C(=O)O)c2n1Cc1ccc(-c2ccccc2-c2nnn[nH]2)cc1 | Severe acute respiratory syndrome coronavirus 2 | viral replication, inhibitor | Calu-3 | replicon | IC50 | 1.05 µM
O=[N+]([O-])NC(=S)NN=Cc1ccc(F)cc1 | Leishmania tropica | parasite growth | J774.A1 | 72 h, intracellular, amastigote | IC50 | 186 µM
CC1=NN(c2ccc(C)c(C)c2)C(=O)/C1=N\Nc1cccc(-c2cccc(C(=O)O)c2)c1O | Severe acute respiratory syndrome coronavirus 2 | viral replication, inhibitor | Caco-2 | replicon | IC50 | 3.1 µM
COc1ncncc1-c1cn([C@@H]2O[C@](F)(CO[P@@](=O)(N[C@@H](C)C(=O)OC(C)C)Oc3ccccc3)[C@@H](O)[C@H]2O)cn1 | Severe acute respiratory syndrome coronavirus 2 | viral replication, inhibitor | A549-ACE2 | 24 h | IC50 | > 100 µM
COc1ccc(C=NNC(=S)N[N+](=O)[O-])cc1OC | Leishmania tropica | parasite growth, MTT |  | 72 h, promastigote | IC50 | 865 µM
CCOC(=O)C1=C(CN2CCOCC2)NC(c2nccs2)=NC1c1ccc(F)cc1Br (centres unmarked) | Hepatitis B virus | viral replication, inhibitor, qPCR | HepDES19 | 72 h | EC50 | 0.04 µM
Cc1c(O)cccc1C(=O)N[C@@H](CSc1ccccc1)[C@H](O)CN1C[C@H]2CCCC[C@H]2C[C@H]1C(=O)NC(C)(C)C | Severe acute respiratory syndrome coronavirus 2 | viral replication, inhibitor | Caco-2 | replicon | IC50 | 1.91 µM
COc1ncc(-c2cn([C@@H]3O[C@](F)(CO)[C@@H](O)[C@H]3O)cn2)c(N)n1 | Severe acute respiratory syndrome coronavirus 2 | viral replication, inhibitor | A549-ACE2 | 24 h | IC50 | > 100 µM
